These results are taken from ChEMBL document CHEMBL1123673, “Comparison of aminoglycoside antibiotics with respect to uptake and lethal activity in Escherichia coli” (J Med Chem, 1987).

Data set [1] is described as follows: (§1) Percent killing of the total Escherichia coli K12 (ATCC 25868) cells at the C50 concentration was determined. In kind it is ADME.
Data set [2] concerns Escherichia coli. Kind of data set: Estimated rate of [3H]DHS uptake in Escherichia coli K12 (ATCC 25868). Format: functional. Also noted: unit not given here. An outline of the steps:
(§2)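 Cultures in tryptone-peptone broth at 37 °C with shaking, grown from OD600 ~0.05 to 0.20, then preexposed to antibiotic for 20 min at 37 °C. Cells pelleted, resuspended in equal volume fresh broth, pulsed 5.0 min at 37 °C with [3H]DHS (1.0 µCi/mL, 3.8 Ci/mmol). Samples filtered, washed with 0.1 M LiCl, scintillation counted. C50 = half-maximal rate estimated from dose-response curves.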

In data set [3] the test system is Escherichia coli. The data set can be described thus: Concentration required for half maximum rate of enhanced [3H]DHS (Dihydrostreptomycin) uptake in Escherichia coli K12 (ATCC 25868)was estimated from dose-response curves. Format: functional. An outline of the steps:
as §2

Data set [4] can be described thus: (§3) Lethal dose required to kill 90% of the Escherichia coli K12 (ATCC 25868) cell population. In kind it is ADME. The essentials:
(§4)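 E. coli K12 in tryptone-peptone broth at 37 °C, OD600 0.20, exposed 20 min at 37 °C to antibiotic; pellets resuspended to OD600 0.10–0.15 in TPB, serially diluted, plated on tryptone-peptone agar, colonies counted after overnight at 37 °C. Value is the concentration killing 90% of the population.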

The nature of data set [5]: (§5) Percent killing of the total Escherichia coli K12 (ATCC 25868)cells at the C50 concentration was determined. Format: ADME.
The test system of data set [6] is Escherichia coli.
Data set [7] in a line: as §1. In kind it is functional.
The nature of data set [8]: as §3. In kind it is functional. The essentials: as §4
Data set [9] concerns Escherichia coli. Kind of data set: Estimated rate of [3H]DHS (Dihydrostreptomycin) uptake in Escherichia coli K12 (ATCC 25868) [pmol/min (optical density unit)E-1] at the C50 was determined. Format: functional. An outline of the steps: as §2
A short description of data set [10]: as §5. Format: functional.
For data set [11], the system named is Escherichia coli. The data set can be described thus: Estimated rate of [3H]DHS (Dihydrostreptomycin) uptake in Escherichia coli K12 (ATCC 25868) [pmol/min (optical density unit)E-1] at the C50 was determined.; OD means optical density. Format: functional. The essentials: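 E. coli K12 grown in tryptone-peptone broth at 37 °C with shaking to OD600 0.20, preexposed 20 min at 37 °C to antibiotic across a dose range; cells pelleted, resuspended in TPB, given [3H]DHS (1.0 µCi/mL, 3.8 Ci/mmol) for 5.0 min at 37 °C; filtered, washed with 0.1 M LiCl, scintillation counted. Rate read at C50 (half-maximal induced rate) from dose-response curves.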

The subject of data set [12] is Escherichia coli. The data set can be described thus: Estimated rate of [3H]DHS (Dihydrostreptomycin) uptake in Escherichia coli K12 (ATCC 25868) [pmol/min (optical density unit)E-1] at the C50 was determined;OD means optical density. In kind it is functional. The essentials:
as §2

With `CNC1C(OC2OC(CO)C(N)C(O)C2O)OC2CC(N)C(OC3C(N)CC(NC(=O)C(O)CCN)C(O)C3O)OC2C1O` (configuration not stated), the “Kill at C50” value in data set [1] is given as 53%. In addition, in data set [2], the Uptake at C50 was 2.4. Further, the C50 in data set [3] was 0.39 µM. The molecule further returned an LD90 in data set [4] of 1.2 µM.

For `NC[C@@H]1O[C@H](O[C@H]2[C@@H](O)[C@H](O[C@@H]3[C@@H](O)[C@H](N)C[C@H](N)[C@H]3O[C@H]3O[C@H](CO)[C@@H](O)[C@H](O)[C@H]3N)O[C@@H]2CO)[C@H](N)[C@@H](O)[C@@H]1O` [PAROMOMYCIN], the “Kill at C50” value in data set [5] came out at 61%. For the same molecule, the Uptake at C50 in [2] is 3.9. In [4], the LD90 was 0.78 µM. In addition, the C50 in [6] turned out to be 0.32 µM.

As for `NCC[C@H](O)C(=O)N[C@@H]1C[C@H](N)[C@@H](O[C@H]2O[C@H](CN)[C@@H](O)[C@H](O)[C@H]2O)[C@H](O)[C@H]1O[C@H]1O[C@H](CO)[C@@H](O)[C@H](N)[C@H]1O` (stereo in doubt) [AMIKACIN], in data set [7], the “Kill at C50” value is 76%. This molecule also had an LD90 in data set [8] of 0.32 µM.

On to `NC[C@@H]1O[C@H](O[C@H]2[C@@H](O)[C@H](O[C@@H]3[C@@H](O)[C@H](N)C[C@H](N)[C@H]3O[C@H]3O[C@H](CO)[C@@H](O)C[C@H]3N)O[C@@H]2CO)[C@H](N)[C@@H](O)[C@@H]1O[C@H]1O[C@H](CO)[C@@H](O)[C@H](O)[C@@H]1O` [LIVIDOMYCIN], for which the “Kill at C50” value in data set [5] is reported as 40%. Besides, in data set [2], the Uptake at C50 was 5.5. In data set [4], this molecule yielded an LD90 of 0.87 µM. In addition, the C50 in data set [6] was 0.18 µM.

In the case of `CNC1C(O)C(OC2C(N)CC(N)C(OC3OC(C(C)N)CCC3N)C2O)OCC1(C)O` (configuration not stated), the “Kill at C50” value in data set [1] is 98%. In [9], the Uptake at C50 was 6.5. The C50 in data set [3] was 0.26 µM. For the same molecule, the LD90 in data set [4] is 0.14 µM.

As for `NC[C@H]1O[C@H](O[C@H]2[C@H](O)[C@@H](O[C@H]3O[C@H](CO)[C@@H](O)[C@H](N)[C@H]3O)[C@H](N)C[C@@H]2N)[C@H](N)[C@@H](O)[C@@H]1O` [BEKANAMYCIN], the “Kill at C50” value in [5] was found to be 31%. In addition, the Uptake at C50 in data set [2] was 6.8. The LD90 in data set [4] turned out to be 1.1 µM. Moreover, the C50 in data set [6] was found to be 0.27 µM.

As to `CN[C@@H]1[C@H](O[C@H]2[C@H](O[C@H]3[C@H](O)[C@@H](O)[C@H](N=C(N)N)[C@@H](O)[C@@H]3N=C(N)N)O[C@@H](C)[C@]2(O)C=O)O[C@@H](CO)[C@H](O)[C@H]1O` [STREPTOMYCIN], the “Kill at C50” value in data set [10] was determined as 88%. Besides, the Uptake at C50 in data set [2] is 5.8. Besides, the LD90 in [8] came out at 0.36 µM. The molecule also returned a C50 in data set [6] of 0.34 µM.

Regarding `CNC1C(OC2OC(CO)C(N)C(O)C2O)OC2CC(NC(=O)C(O)CCN)C(OC3C(N)CC(N)C(O)C3O)OC2C1O` (configuration not stated), in data set [1], the “Kill at C50” value was 93%. Besides, in [2], the Uptake at C50 is 2.6. In addition, the C50 in data set [3] was 0.84 µM. The molecule further yielded an LD90 in data set [4] of 0.72 µM.

For the molecule `NC[C@H]1O[C@H](O[C@@H]2[C@@H](O)[C@H](O[C@@H]3[C@H](O)[C@H](N)C[C@@H](N)[C@H]3O[C@H]3O[C@@H](CO)[C@@H](O)C[C@@H]3N)O[C@@H]2CO)[C@@H](N)[C@@H](O[C@H]2O[C@H](CO)[C@@H](O)[C@H](O)[C@@H]2O)[C@@H]1O`, the “Kill at C50” value in data set [1] is 78%. Moreover, the Uptake at C50 in data set [2] was 4.4. Further, the LD90 in [4] turned out to be 0.88 µM. For the same molecule, in data set [6], the C50 worked out at 0.57 µM.

In the case of `NC[C@@H]1O[C@H](O[C@H]2[C@@H](O)[C@H](O[C@@H]3[C@@H](O)[C@H](N)C[C@H](N)[C@H]3O[C@H]3O[C@H](CN)[C@@H](O)[C@H](O)[C@H]3N)O[C@@H]2CO)[C@H](N)[C@@H](O)[C@@H]1O` [FRAMYCETIN], the “Kill at C50” value in data set [1] amounted to 82%. The Uptake at C50 in [2] is 1.6. Also, the LD90 in data set [4] amounted to 0.46 µM. This molecule returned a C50 in data set [6] of 0.34 µM.

Regarding `CNC1C(OC2OC(CO)C(N)C(O)C2O)OC2CC(N)C(OC3C(N)CC(NC(=O)CN)C(O)C3O)OC2C1O` (configuration not stated), in data set [1], the “Kill at C50” value is 94%. Moreover, the Uptake at C50 in [2] is 2.1. Also, the C50 in [3] was 1.1 µM. In addition, the LD90 in data set [4] was 0.84 µM.

As for `CN[C@@H]1[C@@H](O)[C@@H](O[C@@H]2[C@@H](O)[C@H](O[C@H]3O[C@H]([C@@H](C)NC)CC[C@H]3N)[C@@H](N)C[C@H]2N)OC[C@]1(C)O` [GENTAMICIN C1], the “Kill at C50” value in data set [1] amounted to 85%. Also, the Uptake at C50 in [11] was 5.5. Besides, in data set [4], the LD90 worked out at 0.25 µM. In addition, the C50 in [6] was 0.21 µM.

As for `NCC[C@H](O)C(=O)N[C@@H]1C[C@H](N)[C@@H](O[C@H]2O[C@H](CN)[C@@H](O)[C@H](O)[C@H]2O)[C@H](O)[C@H]1O[C@H]1O[C@H](CO)[C@@H](O)[C@H](N)[C@H]1O` (stereo in doubt), the Uptake at C50 in data set [11] is 4.7. In addition, in [6], the C50 is 0.21 µM.

`CNC1C(OC2OC(CO)C(N)C(O)C2O)OC2CC(NC(=O)CN)C(OC3C(N)CC(N)C(O)C3O)OC2C1O` (configuration not stated): in [1], the “Kill at C50” value is reported as 53%. The Uptake at C50 in data set [2] was 3.3. In [4], this molecule gave an LD90 of 0.83 µM. For the same molecule, the C50 in data set [6] was 0.45 µM.

Take `CN[C@@H]1[C@@H](O[C@H]2O[C@H](CO)[C@@H](N)[C@H](O)[C@H]2O)OC2C[C@@H](N)[C@@H](O[C@H]3[C@H](O)[C@@H](O)[C@H](N)C[C@@H]3N)OC2[C@@H]1O` (some centres not stated) [APRAMYCIN]: in [1], the “Kill at C50” value is on record as 95%. Moreover, in [12], the Uptake at C50 was 4. For the same molecule, the LD90 in data set [4] was 0.67 µM. Also, the C50 in data set [6] amounted to 0.87 µM.

As for `NC[C@H]1O[C@H](O[C@H]2[C@H](O)[C@@H](O[C@H]3O[C@H](CO)[C@@H](O)[C@H](N)[C@H]3O)[C@H](N)C[C@@H]2N)[C@H](N)C[C@@H]1O` [TOBRAMYCIN], the “Kill at C50” value in data set [5] is listed as 54%. In addition, the Uptake at C50 in [2] is 8.3. Further, the C50 in data set [3] is 0.24 µM. This molecule also registered an LD90 in [4] of 0.71 µM.

As to GENTAMICIN, the “Kill at C50” value in [5] was 72%. For the same molecule, in data set [4], the LD90 stood at 0.43 µM.
